Test results from ChEMBL document CHEMBL1135477, “Antifungal agents. 10. New derivatives of 1-[(aryl)[4-aryl-1H-pyrrol-3-yl]methyl]-1H-imidazole, synthesis, anti-candida activity, and quantitative structure-analysis relationship studies” (J Med Chem, 2002).
≈ marks a conversion by molar mass, not a printed value.

Assays:
Assay type in all cases: functional
Candida albicans [1] = assay: In vitro antifungal activity against 40 strains of Candida albicans at pH 5.8; (range is from 2 to 128)
Procedure, shortened: (§1)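 Broth serial-dilution MIC against 40 clinical C. albicans isolates from hospitalized patients, grown in Sabouraud broth at pH 7.2 or 5.8. Cells were pre-grown 18 h at 37 °C, inoculated at 10³/mL, and read at 24 h, 37 °C. Doubling dilutions ran 0.25–256 μg/mL from a DMSO/water solution. MIC was the lowest concentration with no visible growth against a DMSO/water blank.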

Candida [2] = assay: Tested In vitro for antifungal activity against Candida species. at pH 7.2; (percent of resistant species at 256 ug/mL)
Procedure, shortened: (§2)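 Broth serial-dilution test in Sabouraud broth at pH 7.2 or 5.8, against 3 fresh clinical non-albicans isolates (two C. glabrata, one C. krusei). Inocula were 10³/mL, pre-grown 18 h at 37 °C. Compound was twofold-diluted over 0.25–256 µg/mL and read at 24 h, 37 °C for visible growth.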

Candida [3] = assay: Tested in vitro for antifungal activity against Candida species. at pH 5.8 (percent of resistant species at 256 ug/mL); procedure, shortened: as §2
Candida albicans [4] = assay: In vitro antifungal activity against 40 strains of Candida albicans at pH 5.8; procedure, shortened: as §1
[5] = biological target: Lanosterol 14-alpha demethylase (Candida albicans (strain SC5314 / ATCC MYA-2876) (Yeast), UniProt P10613); assay: Anticandida activity- (MIC90 compound) / (MIC90 bifonazole)
Sequence of Lanosterol 14-alpha demethylase (P10613 whole entry): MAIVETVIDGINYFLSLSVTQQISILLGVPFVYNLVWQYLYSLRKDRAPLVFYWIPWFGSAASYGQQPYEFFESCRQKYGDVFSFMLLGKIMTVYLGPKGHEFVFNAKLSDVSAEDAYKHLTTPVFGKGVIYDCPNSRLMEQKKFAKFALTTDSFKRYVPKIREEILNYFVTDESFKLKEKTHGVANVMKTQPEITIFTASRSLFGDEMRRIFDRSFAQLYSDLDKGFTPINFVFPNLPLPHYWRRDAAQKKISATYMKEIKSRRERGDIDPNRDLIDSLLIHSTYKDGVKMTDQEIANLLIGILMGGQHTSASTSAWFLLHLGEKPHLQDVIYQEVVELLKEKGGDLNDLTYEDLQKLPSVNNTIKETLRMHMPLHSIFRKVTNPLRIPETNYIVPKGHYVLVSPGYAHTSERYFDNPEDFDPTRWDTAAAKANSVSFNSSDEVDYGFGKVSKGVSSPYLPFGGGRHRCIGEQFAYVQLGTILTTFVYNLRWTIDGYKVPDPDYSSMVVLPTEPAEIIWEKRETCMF

Candida albicans [6] = assay: In vitro antifungal activity against 40 strains of Candida albicans at pH 5.8; (percent of resistant species at 256 ug/mL)
Procedure, shortened: (§3)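 Broth serial-dilution test in Sabouraud broth at pH 7.2 or 5.8, against 40 fresh clinical C. albicans isolates from hospitalized patients. Inocula were 10³/mL, pre-grown 18 h at 37 °C in Sabouraud dextrose broth. Compound from a DMSO/water stock was twofold-diluted over 0.25–256 µg/mL. Visible growth was read at 24 h, 37 °C.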

Candida albicans [7] = assay: In vitro antifungal activity against 40 strains of Candida albicans at pH 7.2; (percent of resistant species at 256 ug/mL); procedure, shortened: as §3
Candida albicans [8] = assay: In vitro antifungal activity against 40 strains of Candida albicans at pH 7.2; minimum inhibitory concentration (range is from 2 to 256); procedure, shortened: as §1
Candida [9] = assay: Tested In vitro for antifungal activity against Candida species. at pH 7.2; (range is from 8 to 128)
Procedure, shortened: (§4)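 Liquid serial-dilution MIC against 3 freshly isolated clinical Candida strains (two C. glabrata, one C. krusei) in Sabouraud broth at pH 7.2 or 5.8. Inoculum was 10³/mL after 18 h pre-culture at 37 °C, read at 24 h, 37 °C. Range was 0.25–256 μg/mL. Endpoint was no visible growth versus a DMSO/water blank.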

Candida [10] = assay: Tested in vitro for antifungal activity against Candida species. at pH 5.8 (range is from 16 to 256); procedure, shortened: as §4
Candida [11] = assay: Tested In vitro for antifungal activity against Candida species. at pH 7.2; procedure, shortened: as §4
Candida [12] = assay: Tested in vitro for antifungal activity against Candida species. at pH 5.8; procedure, shortened: as §4
Candida albicans [13] = assay: In vitro antifungal activity against 40 strains of Candida albicans at pH 7.2; procedure, shortened: as §1
Candida albicans [14] = assay: In vitro antifungal activity against 40 strains of Candida albicans at pH 5.8; value ranges from 128 to >256; procedure, shortened: as §1
Candida albicans [15] = assay: In vitro antifungal activity against 40 strains of Candida albicans at pH 7.2; minimum inhibitory concentration ( range is from 32 to 128); procedure, shortened: as §1
Candida [16] = assay: Tested In vitro for antifungal activity against Candida species. at pH 7.2; value ranges from 256 to >256; procedure, shortened: as §4
Candida [17] = assay: Tested in vitro for antifungal activity against Candida species. at pH 5.8; value ranges from 256 to >256
Procedure, shortened: (§5)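 Fresh clinical isolates (two C. glabrata, one C. krusei) were pre-grown 18 h at 37 °C in Sabouraud dextrose broth. Broth double-dilution was run in Sabouraud broth at pH 5.8 or 7.2 over 0.25–256 µg/mL from a DMSO/water stock, with 10³/mL inoculum.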

Candida [18] = assay: Tested in vitro for antifungal activity against Candida species. at pH 5.8; (percent of resistant species at 256 ug/mL); procedure, shortened: as §2
Candida [19] = assay: Tested in vitro for antifungal activity against Candida species. at pH 7.2; (percent of resistant species at 256 ug/mL); procedure, shortened: as §2
Candida albicans [20] = assay: In vitro antifungal activity against 40 strains of Candida albicans at pH 7.2; minimum inhibitory concentration; value ranges from 128 to >256; procedure, shortened: as §1
Candida [21] = assay: Tested in vitro for antifungal activity against Candida species. at pH 7.2; procedure, shortened: as §5
Candida albicans [22] = assay: In vitro antifungal activity against 40 strains of Candida albicans at pH 5.8; value ranges from 128 to >256.; procedure, shortened: as §1
Candida albicans [23] = assay: In vitro antifungal activity against 40 strains of Candida albicans at pH 7.2; minimum inhibitory concentration value ranges from 128 to >256; procedure, shortened: as §1
Candida [24] = assay: Tested in vitro for antifungal activity at pH 5.8; range is >250
Procedure, shortened: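 Serial two-fold broth dilution was run in Sabouraud broth at pH 5.8 over 0.25–256 µg/mL, against clinical Candida isolates (40 C. albicans; 2 C. glabrata plus 1 C. krusei). Inoculum was 10³/mL after 18 h pre-culture at 37 °C. No visible growth versus a DMSO/water blank was read at 24 h, 37 °C; the range spans per-strain MICs.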

Row | SMILES | Resistance (Candida [2]) [%] | Resistance (Candida [3]) [%] | MIC (Candida albicans [4]) [µg/mL] | MIC50 (Candida albicans [4]) [µg/mL] | MIC90 (Candida albicans [4]) [µg/mL] | Ratio [5] | Resistance (Candida albicans [6]) [%] | Resistance (Candida albicans [7]) [%] | MIC (Candida [11]) [µg/mL] | MIC50 (Candida [11]) [µg/mL] | MIC90 (Candida [11]) [µg/mL] | MIC (Candida [12]) [µg/mL] | MIC50 (Candida [12]) [µg/mL] | MIC90 (Candida [12]) [µg/mL] | MIC (Candida albicans [13]) [µg/mL] | MIC50 (Candida albicans [13]) [µg/mL] | MIC90 (Candida albicans [13]) [µg/mL] | Range (Candida albicans [14]) [µg/mL] | Resistance (Candida [18]) [%] | Resistance (Candida [19]) [%] | also measured
1 | O=[N+]([O-])c1ccc(-c2c[nH]cc2[C@@H](c2ccc(Cl)cc2Cl)n2ccnc2)cc1 | 0 | 0 | 15 (≈ 36.4 µM) | 8 (≈ 19.4 µM) | 8 (≈ 19.4 µM) | 1.5 | 0 | 0 | 56 (≈ 136 µM) | 32 (≈ 77.4 µM) | 128 (≈ 310 µM) | 133 (≈ 323 µM) | 128 (≈ 310 µM) | 256 (≈ 619 µM) | 14.7 (≈ 35.6 µM) | 8 (≈ 19.4 µM) | 8 (≈ 19.4 µM) |  |  |  | Range (Candida albicans [1]): 128 µg/mL; Range (Candida albicans [8]): 256 µg/mL; Range (Candida [9]): 128 µg/mL; Range (Candida [10]): 256 µg/mL
2 | Nc1ccc(-c2c[nH]cc2[C@@H](c2ccc(Cl)cc2Cl)n2ccnc2)cc1 | 67 | 67 | 219 (≈ 572 µM) | > 256 | > 256 | 52 | 80 | 54 | 256 (≈ 668 µM) | > 256 | > 256 | 256 (≈ 668 µM) | > 256 | > 256 | 85 (≈ 222 µM) | > 256 | > 256 | >128 |  |  | Range (Candida albicans [15]): 128 µg/mL; Range (Candida [16]): >256 µg/mL; Range (Candida [17]): >256 µg/mL
3 | Clc1ccc(-c2c[nH]cc2[C@@H](c2ccc(Cl)cc2Cl)n2cnnc2)cc1 |  |  | 128 (≈ 317 µM) | > 256 | > 256 | 49 | 94 | 77 |  |  |  |  | > 256 | > 256 | 165 (≈ 408 µM) | > 256 | > 256 | >256 | 100 | 100 | Range (Candida albicans [20]): >256 µg/mL; Range (Candida [12]): >256 µg/mL; MIC50 (Candida [21]): > 256 µg/mL; MIC90 (Candida [21]): > 256 µg/mL; Range (Candida [21]): >256 µg/mL
4 | Clc1ccc(-c2c[nH]cc2[C@@H](c2ccc(Cl)cc2Cl)n2cncn2)cc1 |  |  | 209 (≈ 519 µM) | > 256 | > 256 | 49 | 68 | 97 |  |  |  |  | > 256 | > 256 | 128 (≈ 317 µM) | > 256 | > 256 |  | 100 | 100 | Range (Candida albicans [22]): >256 µg/mL; Range (Candida albicans [23]): >256 µg/mL; Range (Candida [24]): >256 µg/mL; MIC50 (Candida [21]): > 256 µg/mL; MIC90 (Candida [21]): > 256 µg/mL; Range (Candida [21]): >256 µg/mL
